Test results as given in ChEMBL document CHEMBL2417369, “Synthesis and evaluation of heteroaryl substituted diazaspirocycles as scaffolds to probe the ATP-binding site of protein kinases” (Bioorg Med Chem, 2013).

Legend:
[1] = target: Fibroblast growth factor receptor 3 (Homo sapiens) (UniProt P22607); assay: Inhibition of FGFR3 (unknown origin) at 30 uM by microfluidic mobility shift assay relative to control
How it was run: (§1)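 Single-point screen at 30 µM test compound across a 24-kinase panel in a microfluidic assay format. ATP was set near each enzyme's Km,[ATP]. […] The pan-AGC inhibitor H-89 served as an internal control on every assay plate.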

[2] = target: T1, Mitogen-activated protein kinase 13 (Homo sapiens) (UniProt O15264); assay: Inhibition of p38delta (unknown origin) at 30 uM by microfluidic mobility shift assay relative to control
T1 sequence (whole entry): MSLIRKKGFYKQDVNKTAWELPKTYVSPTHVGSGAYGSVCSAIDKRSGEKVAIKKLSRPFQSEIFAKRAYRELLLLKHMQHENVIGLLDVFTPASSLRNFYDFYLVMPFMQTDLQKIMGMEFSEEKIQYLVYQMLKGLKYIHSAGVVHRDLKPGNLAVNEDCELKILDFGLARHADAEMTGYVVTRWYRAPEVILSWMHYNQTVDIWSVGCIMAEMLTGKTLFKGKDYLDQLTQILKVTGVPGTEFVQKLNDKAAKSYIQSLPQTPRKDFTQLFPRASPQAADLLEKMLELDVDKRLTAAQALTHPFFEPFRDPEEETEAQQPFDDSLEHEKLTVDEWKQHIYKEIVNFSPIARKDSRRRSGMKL
How it was run: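 Single-point screen against a 24-kinase panel in a commercial microfluidic assay format. Compounds were tested at 30 µM, with ATP at approximately the Km,[ATP] of each enzyme. H-89 was included on each assay plate as an internal control.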

[3] = target: T2, Serine/threonine-protein kinase BRSK1 (Homo sapiens) (UniProt Q8TDC3); assay: Inhibition of BRSK1 (unknown origin) at 30 uM by microfluidic mobility shift assay relative to control; how it was run: as §1
T2 sequence (whole entry): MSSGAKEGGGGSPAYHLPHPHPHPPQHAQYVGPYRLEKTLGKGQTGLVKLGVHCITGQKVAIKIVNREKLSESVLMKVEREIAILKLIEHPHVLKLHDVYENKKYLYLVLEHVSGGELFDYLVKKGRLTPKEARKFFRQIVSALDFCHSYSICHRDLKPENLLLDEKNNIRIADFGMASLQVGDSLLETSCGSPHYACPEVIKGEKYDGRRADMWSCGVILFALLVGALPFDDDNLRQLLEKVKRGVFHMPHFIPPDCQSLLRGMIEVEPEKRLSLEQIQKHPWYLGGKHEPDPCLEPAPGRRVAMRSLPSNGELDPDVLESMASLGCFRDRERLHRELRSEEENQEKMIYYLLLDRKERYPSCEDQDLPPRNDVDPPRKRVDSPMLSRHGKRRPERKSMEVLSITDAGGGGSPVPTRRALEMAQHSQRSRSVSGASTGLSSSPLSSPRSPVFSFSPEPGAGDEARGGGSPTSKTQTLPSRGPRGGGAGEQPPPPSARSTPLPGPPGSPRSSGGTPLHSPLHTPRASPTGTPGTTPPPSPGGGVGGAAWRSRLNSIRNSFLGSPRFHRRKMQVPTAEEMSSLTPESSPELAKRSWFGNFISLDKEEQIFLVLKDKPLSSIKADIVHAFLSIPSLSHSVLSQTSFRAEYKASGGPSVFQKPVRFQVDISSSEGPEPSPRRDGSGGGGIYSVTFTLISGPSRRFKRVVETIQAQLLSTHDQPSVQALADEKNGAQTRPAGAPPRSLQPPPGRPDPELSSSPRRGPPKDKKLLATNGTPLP

[4] = target: Protein kinase C alpha type (Homo sapiens) (UniProt P17252); assay: Inhibition of PKCalpha (unknown origin) at 30 uM by microfluidic mobility shift assay relative to control; how it was run: as §1
[5] = target: Casein kinase I isoform delta (Homo sapiens, UniProt P48730); assay: Inhibition of CK1delta (unknown origin) by microfluidic mobility shift assay
[6] = target: Proto-oncogene tyrosine-protein kinase Src (Homo sapiens, UniProt P12931); assay: Inhibition of SRC (unknown origin) by microfluidic mobility shift assay
[7] = target: Tyrosine-protein kinase Lck (Homo sapiens, UniProt P06239); assay: Inhibition of LCK (unknown origin) by microfluidic mobility shift assay
[8] = target: Tyrosine-protein kinase Lyn (Homo sapiens, UniProt P07948); assay: Inhibition of LYN (unknown origin) by microfluidic mobility shift assay
[9] = target: Tyrosine-protein kinase Fyn (Homo sapiens, UniProt P06241); assay: Inhibition of FYN (unknown origin) by microfluidic mobility shift assay
[10] = target: Tyrosine-protein kinase ABL1 (Homo sapiens, UniProt P00519); assay: Inhibition of ABL (unknown origin) by microfluidic mobility shift assay
[11] = target: Glycogen synthase kinase-3 beta (Homo sapiens, UniProt P49841); assay: Inhibition of GSK3beta (unknown origin) by microfluidic mobility shift assay
[12] = target: Mitogen-activated protein kinase 1 (Homo sapiens, UniProt P28482); assay: Inhibition of ERK2 (unknown origin) by microfluidic mobility shift assay
[13] = target: Mitogen-activated protein kinase 3 (Homo sapiens, UniProt P27361); assay: Inhibition of ERK1 (unknown origin) by microfluidic mobility shift assay
[14] = target: Serine/threonine-protein kinase Chk2 (Homo sapiens, UniProt O96017); assay: Inhibition of CHK2 (unknown origin) by microfluidic mobility shift assay
[15] = target: MAP kinase-activated protein kinase 5 (Homo sapiens, UniProt Q8IW41); assay: Inhibition of PRAK (unknown origin) by microfluidic mobility shift assay
[16] = target: Serine/threonine-protein kinase D2 (Homo sapiens, UniProt Q9BZL6); assay: Inhibition of PKD2 (unknown origin) by microfluidic mobility shift assay
[17] = Inhibition of MAPK (unknown origin) by microfluidic mobility shift assay; set-up: species or system Homo sapiens
[18] = target: Ribosomal protein S6 kinase alpha-1 (Homo sapiens, UniProt Q15418); assay: Inhibition of RSK1 (unknown origin) by microfluidic mobility shift assay
[19] = target: Ribosomal protein S6 kinase alpha-5 (Homo sapiens, UniProt O75582); assay: Inhibition of MSK1 (unknown origin) by microfluidic mobility shift assay
[20] = target: RAC-beta serine/threonine-protein kinase (Homo sapiens, UniProt P31751); assay: Inhibition of AKT2 (unknown origin) by microfluidic mobility shift assay
[21] = target: RAC-alpha serine/threonine-protein kinase (Homo sapiens, UniProt P31749); assay: Inhibition of AKT1 (unknown origin) by microfluidic mobility shift assay
[22] = target: Hepatocyte growth factor receptor (Homo sapiens, UniProt P08581); assay: Inhibition of MET (unknown origin) by microfluidic mobility shift assay
[23] = target: Protein kinase C zeta type (Homo sapiens, UniProt Q05513); assay: Inhibition of PKCzeta (unknown origin) by microfluidic mobility shift assay

Sequence of Fibroblast growth factor receptor 3 (Homo sapiens) (P22607 23-806 limits assumed): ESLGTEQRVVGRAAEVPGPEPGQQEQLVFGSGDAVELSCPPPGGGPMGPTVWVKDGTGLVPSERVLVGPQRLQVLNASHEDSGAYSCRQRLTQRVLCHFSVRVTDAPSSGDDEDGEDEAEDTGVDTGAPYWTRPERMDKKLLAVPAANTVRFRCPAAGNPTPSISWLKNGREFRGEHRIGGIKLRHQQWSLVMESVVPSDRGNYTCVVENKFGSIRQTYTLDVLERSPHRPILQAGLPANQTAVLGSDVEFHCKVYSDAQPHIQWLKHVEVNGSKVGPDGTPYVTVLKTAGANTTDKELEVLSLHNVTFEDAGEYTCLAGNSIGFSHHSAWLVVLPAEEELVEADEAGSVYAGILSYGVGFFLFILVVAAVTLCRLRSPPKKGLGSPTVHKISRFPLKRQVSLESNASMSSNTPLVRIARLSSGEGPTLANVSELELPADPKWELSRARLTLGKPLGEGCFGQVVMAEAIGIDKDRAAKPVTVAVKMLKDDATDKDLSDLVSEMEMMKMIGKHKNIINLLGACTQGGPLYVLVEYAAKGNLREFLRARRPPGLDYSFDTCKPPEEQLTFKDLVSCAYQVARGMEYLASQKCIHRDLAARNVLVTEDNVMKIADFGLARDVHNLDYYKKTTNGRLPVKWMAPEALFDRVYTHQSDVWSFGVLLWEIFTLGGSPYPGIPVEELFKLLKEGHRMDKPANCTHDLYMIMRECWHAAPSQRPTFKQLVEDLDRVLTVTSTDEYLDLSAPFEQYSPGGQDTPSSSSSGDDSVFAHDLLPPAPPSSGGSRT
Sequence of RAC-beta serine/threonine-protein kinase (P31751 whole entry): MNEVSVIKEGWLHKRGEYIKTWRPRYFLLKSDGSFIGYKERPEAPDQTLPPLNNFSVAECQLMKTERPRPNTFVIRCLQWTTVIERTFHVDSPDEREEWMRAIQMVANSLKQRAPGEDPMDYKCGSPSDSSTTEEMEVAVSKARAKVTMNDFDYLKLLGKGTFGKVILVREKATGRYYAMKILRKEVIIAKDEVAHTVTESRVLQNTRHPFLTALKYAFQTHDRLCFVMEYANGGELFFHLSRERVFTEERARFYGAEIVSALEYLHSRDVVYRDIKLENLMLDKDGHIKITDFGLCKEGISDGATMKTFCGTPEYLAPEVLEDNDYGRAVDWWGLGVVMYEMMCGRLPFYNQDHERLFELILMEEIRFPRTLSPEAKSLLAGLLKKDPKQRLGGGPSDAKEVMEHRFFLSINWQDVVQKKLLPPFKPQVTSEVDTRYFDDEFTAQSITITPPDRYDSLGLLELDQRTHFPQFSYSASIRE
Sequence of Mitogen-activated protein kinase 1 (P28482 whole entry): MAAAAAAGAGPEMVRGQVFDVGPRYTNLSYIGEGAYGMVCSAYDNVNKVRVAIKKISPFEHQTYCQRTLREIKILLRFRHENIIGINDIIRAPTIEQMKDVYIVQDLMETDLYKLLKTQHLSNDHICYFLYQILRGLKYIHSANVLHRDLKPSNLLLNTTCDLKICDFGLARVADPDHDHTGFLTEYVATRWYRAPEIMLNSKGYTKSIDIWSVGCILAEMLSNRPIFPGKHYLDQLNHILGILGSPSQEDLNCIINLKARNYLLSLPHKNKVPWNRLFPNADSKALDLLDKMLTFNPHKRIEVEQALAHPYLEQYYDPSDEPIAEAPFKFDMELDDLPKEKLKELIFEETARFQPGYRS
Sequence of Casein kinase I isoform delta (P48730 whole entry, canonical isoform): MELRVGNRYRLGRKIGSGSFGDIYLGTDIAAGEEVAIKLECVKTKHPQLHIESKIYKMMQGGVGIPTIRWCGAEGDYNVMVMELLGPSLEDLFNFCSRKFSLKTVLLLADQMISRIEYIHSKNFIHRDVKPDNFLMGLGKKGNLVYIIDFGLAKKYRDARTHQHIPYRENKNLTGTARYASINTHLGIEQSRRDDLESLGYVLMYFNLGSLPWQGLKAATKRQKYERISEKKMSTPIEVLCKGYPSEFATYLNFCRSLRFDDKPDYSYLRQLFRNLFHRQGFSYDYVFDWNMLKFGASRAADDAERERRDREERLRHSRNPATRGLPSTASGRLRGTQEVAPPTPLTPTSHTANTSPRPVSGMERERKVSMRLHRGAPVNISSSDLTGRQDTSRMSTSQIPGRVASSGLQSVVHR
Sequence of Tyrosine-protein kinase Fyn (P06241 whole entry): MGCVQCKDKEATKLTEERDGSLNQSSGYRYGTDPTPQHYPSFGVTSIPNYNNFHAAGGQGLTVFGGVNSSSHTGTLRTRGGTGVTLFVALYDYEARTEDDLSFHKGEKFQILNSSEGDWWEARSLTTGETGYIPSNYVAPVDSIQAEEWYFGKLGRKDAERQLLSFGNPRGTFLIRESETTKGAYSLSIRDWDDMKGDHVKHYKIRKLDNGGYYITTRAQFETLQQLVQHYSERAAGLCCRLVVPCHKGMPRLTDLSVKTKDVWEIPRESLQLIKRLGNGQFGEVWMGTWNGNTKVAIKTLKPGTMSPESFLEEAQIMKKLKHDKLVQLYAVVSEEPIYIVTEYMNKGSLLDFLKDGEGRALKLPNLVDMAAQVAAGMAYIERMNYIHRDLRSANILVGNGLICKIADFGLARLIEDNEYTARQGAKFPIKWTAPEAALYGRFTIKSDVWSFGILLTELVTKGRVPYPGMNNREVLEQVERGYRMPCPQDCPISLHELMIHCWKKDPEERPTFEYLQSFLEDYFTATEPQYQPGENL
Sequence of MAP kinase-activated protein kinase 5 (Q8IW41 whole entry): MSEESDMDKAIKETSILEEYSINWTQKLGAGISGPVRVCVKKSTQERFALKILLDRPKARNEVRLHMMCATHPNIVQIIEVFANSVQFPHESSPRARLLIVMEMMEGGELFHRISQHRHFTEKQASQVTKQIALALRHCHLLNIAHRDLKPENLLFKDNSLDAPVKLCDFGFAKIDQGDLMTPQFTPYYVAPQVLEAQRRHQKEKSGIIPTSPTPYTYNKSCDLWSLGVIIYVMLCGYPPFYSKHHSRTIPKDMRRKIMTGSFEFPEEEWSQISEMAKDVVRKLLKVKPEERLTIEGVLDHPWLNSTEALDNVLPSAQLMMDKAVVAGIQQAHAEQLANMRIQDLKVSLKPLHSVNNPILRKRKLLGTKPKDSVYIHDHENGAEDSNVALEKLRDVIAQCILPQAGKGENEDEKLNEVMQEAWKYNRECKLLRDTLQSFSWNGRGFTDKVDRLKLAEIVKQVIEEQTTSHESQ
Sequence of RAC-alpha serine/threonine-protein kinase (P31749 whole entry): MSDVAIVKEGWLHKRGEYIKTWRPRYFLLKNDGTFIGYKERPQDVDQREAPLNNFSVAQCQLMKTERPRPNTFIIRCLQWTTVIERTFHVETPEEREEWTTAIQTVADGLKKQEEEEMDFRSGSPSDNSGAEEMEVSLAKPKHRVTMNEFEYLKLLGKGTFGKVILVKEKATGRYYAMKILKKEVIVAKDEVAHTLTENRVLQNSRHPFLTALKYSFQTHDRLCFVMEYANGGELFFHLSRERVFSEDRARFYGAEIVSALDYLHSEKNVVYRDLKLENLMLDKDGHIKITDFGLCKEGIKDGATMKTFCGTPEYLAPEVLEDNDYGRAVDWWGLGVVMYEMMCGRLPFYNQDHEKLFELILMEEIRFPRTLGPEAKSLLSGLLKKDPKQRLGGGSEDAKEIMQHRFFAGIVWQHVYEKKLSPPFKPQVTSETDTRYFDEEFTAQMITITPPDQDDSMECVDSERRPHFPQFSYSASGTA
Sequence of Proto-oncogene tyrosine-protein kinase Src (P12931 2-536 limits assumed): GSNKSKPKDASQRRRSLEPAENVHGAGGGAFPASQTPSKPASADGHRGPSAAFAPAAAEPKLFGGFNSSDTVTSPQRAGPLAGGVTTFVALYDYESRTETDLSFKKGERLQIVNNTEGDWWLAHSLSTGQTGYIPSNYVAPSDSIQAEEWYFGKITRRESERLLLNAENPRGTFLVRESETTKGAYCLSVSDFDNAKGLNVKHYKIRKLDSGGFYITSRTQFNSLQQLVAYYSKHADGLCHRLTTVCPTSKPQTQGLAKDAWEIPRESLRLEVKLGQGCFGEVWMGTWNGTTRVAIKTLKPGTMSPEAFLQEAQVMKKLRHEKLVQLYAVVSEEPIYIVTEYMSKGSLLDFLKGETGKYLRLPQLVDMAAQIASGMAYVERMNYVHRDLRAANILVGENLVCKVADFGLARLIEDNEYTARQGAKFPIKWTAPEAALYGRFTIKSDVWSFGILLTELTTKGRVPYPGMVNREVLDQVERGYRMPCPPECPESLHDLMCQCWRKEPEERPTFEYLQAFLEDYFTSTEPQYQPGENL

Row | SMILES | inhibition [1] | inhibition [2] | inhibition [3] | inhibition [4] | IC50 [5] | IC50 [6] | IC50 [7] | IC50 [8] | IC50 [9] | IC50 [10] | IC50 [11] | IC50 [12] | IC50 [13] | IC50 [15] | IC50 [16] | IC50 [17] | IC50 [19] | IC50 [20] | IC50 [21] | also measured
1 | c1nc(N2CCC3(CCCCN3)CC2)c2nc[nH]c2n1 | – | – | – | – | 238 µM | 150 µM | 113 µM | 178 µM | 158 µM | 126 µM | 138 µM | 47 µM | 60 µM | 226 µM | 46 µM | 103 µM | 5.3 µM | 66 µM | 14 µM | IC50 [14]: 41 µM; IC50 [18]: 63 µM
2 | c1nc(N2CCC3(CCCNC3)CC2)c2nc[nH]c2n1 | – | – | – | – | 97 µM | 18 µM | 20 µM | 14 µM | 26 µM | 7 µM | 55 µM | 38 µM | 37 µM | 41 µM | 1.3 µM | 19 µM | 0.7 µM | 9.5 µM | 1.6 µM | IC50 [22]: 183 µM; IC50 [23]: 74 µM
3 | c1ccc(CC2CCC3(CCN(c4ncnc5[nH]cnc45)CC3)NC2)cc1 (racemic) | 10% | 4% | 10% | 35% | – | – | – | – | – | – | – | – | – | – | – | – | – | – | – | –

More lines, main results first:

Row | inhibition [1] | inhibition [2] | inhibition [3] | inhibition [4] | SMILES | IC50 [5] | IC50 [6] | IC50 [7] | IC50 [8] | IC50 [9] | IC50 [10] | IC50 [11] | IC50 [12] | IC50 [13] | IC50 [15] | IC50 [16] | IC50 [17] | IC50 [19] | IC50 [20] | IC50 [21] | also measured
4 | 7% | 23% | 16% | 78% | c1ccc(CC2CCNC3(CCN(c4ncnc5[nH]cnc45)CC3)C2)cc1 (racemic) | – | – | – | – | – | – | – | – | – | – | – | – | – | – | – | –
5 | 7% | 7% | 13% | 59% | c1ccc(C2CCNC3(CCN(c4ncnc5[nH]cnc45)CC3)C2)cc1 (racemic) | – | – | – | – | – | – | – | – | – | – | – | – | – | – | – | –
